Data: ChEMBL document CHEMBL3407400, “Design, synthesis and biological evaluations of chirally pure 1,2,3,4-tertrahydroisoquinoline analogs as anti-cancer agents” (Eur J Med Chem, 2015)

Key:
[1] = system: MCF7; test: Anticancer activity against human MCF7 cells after 48 hrs by MTT assay; format: functional, cell-based; conditions: MCF7, 48 h
Summary of the method: (§1)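 Cell lines held in DMEM or MEM with 10% FBS and antibiotic-antimycotic at 37 °C, 5% CO2. Cells seeded at 1 × 10⁴ per well in DMEM with 10% FBS and left 24 h. Compounds diluted in medium and added alongside vehicle control for 48 h. MTT (5 mg/mL) added for 4 h, formazan dissolved in DMSO, absorbance read at 570 nm.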

[2] = system: A549; test: Anticancer activity against human A549 cells after 48 hrs by MTT assay; format: functional, cell-based; conditions: A549, 48 h; summary of the method: as §1
[3] = system: DU-145; test: Anticancer activity against human DU145 cells after 48 hrs by MTT assay; format: functional, cell-based; conditions: DU-145, 48 h; summary of the method: as §1
[4] = system: HeLa; test: Anticancer activity against human HeLa cells after 48 hrs by MTT assay; format: functional, cell-based; summary of the method: as §1
[5] = system: HepG2; test: Anticancer activity against human HepG2 cells after 48 hrs by MTT assay; format: functional, cell-based; conditions: HepG2, 48 h; summary of the method: as §1
[6] = system: DU-145; test: Cell cycle arrest in human DU145 cells assessed as subG1 phase at 1 uM after 48 hrs by propidium iodide based flow cytometry (reference value: 9.36 %); format: functional
[7] = system: DU-145; test: Cell cycle arrest in human DU145 cells assessed as G0/G1 phase at 1 uM after 48 hrs by propidium iodide based flow cytometry (reference value: 79.15 %); format: functional
[8] = system: DU-145; test: Cell cycle arrest in human DU145 cells assessed as S phase at 1 uM after 48 hrs by propidium iodide based flow cytometry (reference value: 1.65 %); format: functional
[9] = system: DU-145; test: Cell cycle arrest in human DU145 cells assessed as G2/M phase at 1 uM after 48 hrs by propidium iodide based flow cytometry (reference value: 6.75 %); format: functional

Row | SMILES | IC50 [1] | IC50 [2] | IC50 [3] | IC50 [4] | IC50 [5] | Activity [6] | Activity [7] | Activity [8] | Activity [9]
1 | COc1ccc(C(=O)N2Cc3ccccc3[C@@H](OCc3ccccc3)[C@@H]2CO)c(O)c1 | 21.8 µM | 6.46 µM | 9.77 µM | 12.5 µM | 11.4 µM | – | – | – | –
2 | Cc1ccc(S(=O)(=O)N2C[C@H]3[C@H](OCc4ccccc4)c4ccccc4CN3C(=O)[C@@H]2Cc2ccccc2)cc1 | 17.6 µM | 13.7 µM | 7.41 µM | 20.3 µM | 10.8 µM | – | – | – | –
3 | COc1cc([C@@H]2c3cc4c(cc3[C@@H](O[C@@H]3O[C@@H]5CO[C@@H](C)O[C@H]5[C@H](O)[C@H]3O)[C@H]3COC(=O)[C@H]23)OCO4)cc(OC)c1O [ETOPOSIDE] | 2.69 µM | 3.01 µM | 1.98 µM | 3.23 µM | 2.45 µM | 7.13% | 48.84% | 1.45% | 38.75%
4 | O=C(/C=C/c1cccc(O)c1)N1Cc2ccccc2[C@@H](OCc2ccccc2)[C@@H]1CO | 19.2 µM | 4.36 µM | 2.08 µM | 15.8 µM | 2.82 µM | – | – | – | –
5 | COc1cc(/C=C/C(=O)N2Cc3ccccc3[C@@H](OCc3ccccc3)[C@@H]2CO)ccc1O | 37.3 µM | 63 µM | 41.3 µM | 67.6 µM | 79.4 µM | – | – | – | –
6 | COc1cccc(/C=C/C(=O)N2Cc3ccccc3[C@@H](OCc3ccccc3)[C@@H]2CO)c1OC | 55.1 µM | 39.8 µM | 29.9 µM | 32.8 µM | 31 µM | – | – | – | –
7 | Cc1ccc(S(=O)(=O)NCC(=O)N2Cc3ccccc3[C@@H](OCc3ccccc3)[C@@H]2CO)cc1 | 11.5 µM | 6.03 µM | 3.8 µM | 15.1 µM | 5.05 µM | – | – | – | –
8 | Cc1ccc(S(=O)(=O)Nc2ccccc2C(=O)N2Cc3ccccc3[C@@H](OCc3ccccc3)[C@@H]2CO)cc1 | 79.4 µM | 37.1 µM | 39.8 µM | 56.3 µM | 57.5 µM | – | – | – | –
9 | O=C(/C=C/c1ccc([N+](=O)[O-])cc1)N1Cc2ccccc2[C@@H](OCc2ccccc2)[C@@H]1CO | 24.4 µM | 5.62 µM | 4.07 µM | 26.8 µM | 5.37 µM | – | – | – | –
10 | COc1cccc2c1C(=O)c1c(O)c3c(c(O)c1C2=O)C[C@@](O)(C(=O)CO)C[C@@H]3O[C@H]1C[C@H](N)[C@H](O)[C@H](C)O1 [DOXORUBICIN] | – | – | 1.3 µM | 2.29 µM | – | – | – | – | –
